Screening results from PubChem BioAssay.
MT1-MMP act inh – blockers of MT1-MMP proenzyme processing, primary screen, HT1080 RFP-PRO-GFP cells, GFP/RFP fluorescence. AID 651647, 2012. GFP/RFP ratio fluorescence, overnight; percent of plate control window, DMSO zero. GFP/RFP ratio change, % at 20 µM. actives 0.061% (n = 360,000);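 active = GFP/RFP ratio change of at least 30% with cell ATP level not reduced by more than half and red fluorescence within 50% of control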
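Material – HT1080 RFP-PRO-GFP cells · Control set – DMSO wells and RFP-L50D-GFP cells · Incubation – overnight cell settling, then overnight compound exposure, 37 °C, 5% CO2 · Compound dosing – single-point 20 µM compound, 1% DMSO · Read-out – GFP/RFP fluorescence ratio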
proKLK7 act – proKLK7 zymogen activators, primary screen, biochemical, fluorescence intensity; Kallikrein-7 (Homo sapiens), P49862; purified proKLK7, EDANS-DABCYL substrate fluorescence; 100% is mature enzyme control, 0% vehicle; activation, % at 7 µM; actives 0.9% (n = 370,000); AID 652039, 2013;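 active = activation above the mean of all tested compounds plus 3 SD, computed per campaign excluding outliers beyond control limits, cut at about 13% in these data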
Tn7 DDE FP – inhibitors of Tn7 peptide binding to fibrin DD(E), primary screen, biochemical, fluorescence polarization, human fibrin, Tn7 probe | actives 0.13% (n = 370,000) | inhibition, % at 8.3 µM | AID 720508, 2013 | FP displacement of FITC-Tn7 peptide from fibrin DD(E); 0% = median of compound wells per plate | Fibrinogen beta chain (Homo sapiens), P02675;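 active = inhibition above the mean of compounds falling within the control limits plus 3 SD of them, cut at about 14% in these data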
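Assay system: Human fibrin DD(E) protein | Medium: Tris buffer with calcium and detergent, pH 7.8 | Reagent: 0.1 µM fluorescent Tn7 | Compound dosing: Single point at 8.3 µM | Times: 10 min preincubation, 3 h with tracer, room temperature | Detection: Fluorescence polarization of the labelled Tn7 tracer | Controls: Aha-Tn7 high control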
DDE Tn6 FP inh – inhibitors of Tn6 peptide binding to fibrin DD(E), primary screen, biochemical, fluorescence polarization, human fibrin, Tn6 probe. Fibrin DD(E) TRITC-Tn6 fluorescence polarization displacement. actives 0.21% (n = 370,000). inhibition, % at 8.3 µM;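 active = inhibition above a per-campaign cutoff: mean of compounds within control limits plus 3 SD, cut at about 15% in these data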
SKN-1 block – suppressors of acrylamide-induced Pgst-4::GFP reporter in worms, primary screen, SKN-1 inhibitor project, whole organism, uHTS, GFP/RFP fluorescence ratio, strain VP596. C. elegans VP596 Pgst-4::GFP/RFP ratio, 24 h. inhibition, % at 21.8 µM. actives 0.49% (n = 360,000);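 active = interference check ratio from 0.5 to 1.5 plus GFP to RFP signal ratio inhibition reaching or exceeding a fixed threshold, cut at about 30% in these data, passing the limit was not always enough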
Neddylation inh – inhibitors of cullin neddylation, primary screen, biochemical, TR-FRET, uHTS, NAE and Ubc12; calls only at 25 µM; actives 0.58% (n = 360,000); in the data active = inhibition above about 36%
Target sequence (P61081 whole entry, looked up): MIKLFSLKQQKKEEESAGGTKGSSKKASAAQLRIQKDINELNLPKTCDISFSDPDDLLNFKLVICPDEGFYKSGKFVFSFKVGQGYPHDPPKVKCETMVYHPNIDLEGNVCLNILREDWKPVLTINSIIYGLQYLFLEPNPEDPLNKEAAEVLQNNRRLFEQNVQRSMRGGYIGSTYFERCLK
Target sequence (Q13564 whole entry, looked up): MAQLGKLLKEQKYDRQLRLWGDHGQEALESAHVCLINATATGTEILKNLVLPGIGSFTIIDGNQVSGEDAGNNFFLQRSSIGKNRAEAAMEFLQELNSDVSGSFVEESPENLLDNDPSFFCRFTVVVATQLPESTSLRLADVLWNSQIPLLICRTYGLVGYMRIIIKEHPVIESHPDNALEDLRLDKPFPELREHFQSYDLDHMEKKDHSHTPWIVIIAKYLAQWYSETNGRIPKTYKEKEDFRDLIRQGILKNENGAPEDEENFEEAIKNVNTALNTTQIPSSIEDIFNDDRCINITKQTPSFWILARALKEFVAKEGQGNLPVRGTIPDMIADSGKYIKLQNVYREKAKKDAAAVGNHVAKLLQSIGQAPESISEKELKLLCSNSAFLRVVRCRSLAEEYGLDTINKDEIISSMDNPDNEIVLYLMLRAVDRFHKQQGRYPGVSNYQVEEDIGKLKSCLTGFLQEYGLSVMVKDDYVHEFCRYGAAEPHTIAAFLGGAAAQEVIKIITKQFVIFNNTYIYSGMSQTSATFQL
KLK7 act conf – proKLK7 zymogen activators, confirmation, biochemical, fluorescence intensity, triplicate; actives 68% (n = 3,200); shares compounds with proKLK7 act; activation, % at 7 µM; AID 686949, 2013; purified proKLK7, EDANS-DABCYL substrate fluorescence; scaled: vehicle 0, mature enzyme 100;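 active = activation, as change over the incubation, above the mean of all tested compounds plus 3 SD, cut at about 13% in these data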
EDANS-DABCYL int – EDANS-DABCYL substrate optical interference, artefact control for kallikrein-7 zymogen activator project, biochemical, fluorescence intensity, high throughput; actives 80% (n = 3,200); shares compounds with proKLK7 act; activation, % at 7 µM; no enzyme, 4 h; solvent 0%, active enzyme control 100%;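 active = activation above the all-compound mean plus 3 SD, ignoring values outside control-based bounds, cut at about 4.8% in these data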;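 also: value is the 4 h activation minus the activation read at time zero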
Numbers stand for hits. Most compounds without a hit are left out; they make up all but 2.2% or so of the library.

How did COc1ccc2oc(C(=O)Nc3nnc(C)s3)c(C)c2c1 do in these assays?
MT1-MMP act inh: inactive; proKLK7 act: 20.8; Tn7 DDE FP: inactive; DDE Tn6 FP inh: inactive; SKN-1 block: inactive; Neddylation inh: inactive; KLK7 act conf: inactive; EDANS-DABCYL int: inactive

Results for CCOC(=O)N1CCN(C(=O)c2cccn3c(=O)c4sccc4nc23)CC1 ?
MT1-MMP act inh: inactive; proKLK7 act: 73.3; Tn7 DDE FP: inactive; DDE Tn6 FP inh: inactive; SKN-1 block: inactive; KLK7 act conf: 63.3; EDANS-DABCYL int: 69.1

Results for COC(=O)Cc1c(O)ccn(Cc2ccccc2OC)c1=O ?
MT1-MMP act inh: inactive; proKLK7 act: inactive; Tn7 DDE FP: inactive; DDE Tn6 FP inh: inactive; SKN-1 block: inactive; Neddylation inh: inactive

Results for COc1ccc(NC(=O)c2cc(CN3C(=O)c4ccccc4C3=O)ccc2OC)cn1 ?
MT1-MMP act inh: inactive; proKLK7 act: inactive; Tn7 DDE FP: inactive; DDE Tn6 FP inh: inactive; SKN-1 block: inactive; Neddylation inh: inactive

Results for CC[C@]12c3[nH]c4cc(-c5ccco5)ccc4c3CCN1C(=O)[C@@H](CC(=O)NCCC1=CCCCC1)C[C@@H]2C(=O)N1CCN(C(=O)C2CC2)CC1 ?
MT1-MMP act inh: inactive; proKLK7 act: 30.3; Tn7 DDE FP: inactive; DDE Tn6 FP inh: inactive; SKN-1 block: inactive; KLK7 act conf: 13.6; EDANS-DABCYL int: 17.0

How did CCn1c(=S)[nH]c2cc(Cl)ccc21 do in these assays?
MT1-MMP act inh: inactive; proKLK7 act: inactive; Tn7 DDE FP: inactive; DDE Tn6 FP inh: inactive; SKN-1 block: inactive; Neddylation inh: inactive

How did CCCCNC(=O)C1(C)CCN1C(=O)c1ccc(C(F)(F)F)nc1C (stereo not drawn) do in these assays?
MT1-MMP act inh: inactive; proKLK7 act: inactive; Tn7 DDE FP: inactive; DDE Tn6 FP inh: inactive; SKN-1 block: inactive; Neddylation inh: inactive

How did CO[C@H]1CC[C@@]2(C)[C@@H](CC[C@@H]3[C@@H]2CC[C@@]2(C)[C@H]3C[C@H](C(=O)O)O[C@]23CCCO3)C1 do in these assays?
MT1-MMP act inh: inactive; proKLK7 act: inactive; Tn7 DDE FP: inactive; DDE Tn6 FP inh: inactive; SKN-1 block: inactive; Neddylation inh: inactive

Results for CC(=O)c1cc2c(O)c(O)ccc2o1 ?
MT1-MMP act inh: inactive; proKLK7 act: inactive; Tn7 DDE FP: inactive; DDE Tn6 FP inh: inactive; SKN-1 block: inactive; Neddylation inh: inactive

How did Cc1cccn2c(=O)c3cc(C(=O)NC(C)C)c(=N)n(Cc4ccncc4)c3nc12 do in these assays?
MT1-MMP act inh: inactive; proKLK7 act: 116; Tn7 DDE FP: inactive; DDE Tn6 FP inh: inactive; SKN-1 block: inactive; KLK7 act conf: 32; EDANS-DABCYL int: 37

Results for N#C/C(=C\c1ccc(O)c(O)c1)C(=O)c1ccc(O)c(O)c1 ?
MT1-MMP act inh: inactive; proKLK7 act: inactive; Tn7 DDE FP: inactive; DDE Tn6 FP inh: inactive; SKN-1 block: inactive; Neddylation inh: inactive

What do the screens show for `CC1CC(C)CN(S(=O)(=O)c2ccc(C(=O)NCc3ccco3)cc2)C1` (stereo not drawn)?
MT1-MMP act inh: inactive; proKLK7 act: inactive; Tn7 DDE FP: inactive; DDE Tn6 FP inh: inactive; SKN-1 block: inactive; Neddylation inh: inactive

How did Brc1ccc(-c2cn3cccnc3n2)cc1 do in these assays?
MT1-MMP act inh: inactive; proKLK7 act: 24; Tn7 DDE FP: inactive; DDE Tn6 FP inh: inactive; SKN-1 block: 48; KLK7 act conf: 23; EDANS-DABCYL int: 27

Results for CCSc1nc2ccccc2c(=O)n1-c1c(C)n(C)n(-c2ccccc2)c1=O ?
MT1-MMP act inh: inactive; proKLK7 act: inactive; Tn7 DDE FP: inactive; DDE Tn6 FP inh: inactive; SKN-1 block: inactive; Neddylation inh: inactive

Results for CC(=O)/C=C(\C)Nc1ccc(-c2cnc(-c3ccccc3)o2)cc1 ?
MT1-MMP act inh: inactive; proKLK7 act: 57; Tn7 DDE FP: inactive; DDE Tn6 FP inh: inactive; SKN-1 block: inactive; Neddylation inh: inactive; KLK7 act conf: 63; EDANS-DABCYL int: 64

What do the screens show for `CCN(CC)C(=O)[C@H]1C[C@H](CC(=O)NC(C)(C)C)C(=O)N2CCc3c([nH]c4cc(-c5ccco5)ccc34)[C@]12C`?
MT1-MMP act inh: inactive; proKLK7 act: 109.3; Tn7 DDE FP: inactive; DDE Tn6 FP inh: inactive; SKN-1 block: inactive; KLK7 act conf: 56.7; EDANS-DABCYL int: 64.6

Results for COCCCn1c(=S)[nH]c2ccc(N3CCOCC3)cc2c1=O ?
MT1-MMP act inh: inactive; proKLK7 act: 58; Tn7 DDE FP: inactive; DDE Tn6 FP inh: inactive; SKN-1 block: inactive; KLK7 act conf: 30; EDANS-DABCYL int: 49

How did COc1ccc2cc(C(=O)NCc3ccco3)c(=O)oc2c1 do in these assays?
MT1-MMP act inh: inactive; proKLK7 act: inactive; Tn7 DDE FP: inactive; DDE Tn6 FP inh: inactive; SKN-1 block: inactive; Neddylation inh: inactive

How did N=c1c(C(=O)NCC2CCCO2)cc2c(=O)n3ccccc3nc2n1Cc1cccnc1 (stereo not drawn) do in these assays?
MT1-MMP act inh: inactive; proKLK7 act: 134; Tn7 DDE FP: inactive; DDE Tn6 FP inh: inactive; SKN-1 block: inactive; KLK7 act conf: 35; EDANS-DABCYL int: 33

How did COCCn1c(=S)[nH]c2ccc(N(C)C)cc2c1=O do in these assays?
MT1-MMP act inh: inactive; proKLK7 act: 48; Tn7 DDE FP: inactive; DDE Tn6 FP inh: inactive; SKN-1 block: inactive; KLK7 act conf: 76; EDANS-DABCYL int: 74

How did Cc1ccc(-c2cc(C(F)(F)F)c(C#N)c(=O)[nH]2)cc1 do in these assays?
MT1-MMP act inh: inactive; proKLK7 act: inactive; Tn7 DDE FP: inactive; DDE Tn6 FP inh: inactive; SKN-1 block: inactive

Results for COc1ccc(-c2cnc3cccnn23)cn1 ?
MT1-MMP act inh: inactive; proKLK7 act: 39; Tn7 DDE FP: inactive; DDE Tn6 FP inh: inactive; SKN-1 block: inactive; KLK7 act conf: 27; EDANS-DABCYL int: 38

How did CCOc1nc(N=C(N)N)nc2c(C)cccc12 do in these assays?
MT1-MMP act inh: inactive; proKLK7 act: 21.5; Tn7 DDE FP: inactive; DDE Tn6 FP inh: inactive; SKN-1 block: inactive; KLK7 act conf: inactive; EDANS-DABCYL int: 17.2
